# SENP7 block: blocks the human protease SENP7; Q9BQF6; AID 434973; recombinant SENP7, Z-RLRGG-aminoluciferin luminescence, 40 min; 330,000 tested, 1.5% active; inhibition, % at 5 µM;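 active means inhibition above about 50% at the single test dose, limit read from the data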;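 further: plate controls were DMSO with enzyme for no effect and no enzyme buffer wells for full effect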
# SENP6 inh: blocks the human protease SENP6; 330,000 tested, 1.8% active; inhibition, % at 10 µM; Q9GZR1; AID 2599; Recombinant SENP6 catalytic domain, aminoluciferin luminescence;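 active means inhibition above about 50% at the single tested dose, limit read from the data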;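 further: plate controls were DMSO wells with enzyme for no effect and DMSO wells lacking enzyme for full effect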
# SENP8 block-1: inhibitors of human SENP8 protease; Q96LD8; recombinant SENP8, Nedd8 substrate fluorescence; inhibition, % at 20 µM; 360,000 tested, 0.64% active; AID 602440; in the data active means inhibition mostly above about 40%, no sharp cut-off; inactive means mostly below about 27%
# SENP1 inh: inhibitors of human SENP1 SUMO protease catalytic domain | Q9P0U3 | recombinant SENP1 catalytic domain, CyPet-SUMO1-YPet FRET cleavage | inhibition, % at 10 µM | 360,000 tested, 0.21% active;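 active means inhibition at least 30% at 10 µM, raw YFP signal under a set limit, fluorescence ratio 0.5 to 1.5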;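 further: 0% = enzyme with DMSO and 100% = no enzyme wells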
# Target sequence (Q9P0U3 419-644 limits assumed): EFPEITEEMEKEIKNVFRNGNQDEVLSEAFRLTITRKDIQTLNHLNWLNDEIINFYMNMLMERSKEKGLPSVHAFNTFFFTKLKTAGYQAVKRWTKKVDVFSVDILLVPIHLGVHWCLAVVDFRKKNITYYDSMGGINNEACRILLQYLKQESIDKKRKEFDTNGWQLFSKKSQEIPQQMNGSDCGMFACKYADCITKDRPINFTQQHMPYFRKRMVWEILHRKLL
#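 material = recombinant human SENP1 catalytic domain, His6-tagged | quantity = 20 pM enzyme | reagent = 25 nM SUMO1 FRET substrate | compound dosing = 10 µM single point, 0.5% DMSO | timing = 50 min enzyme reaction, room temperature, light-protected | detection = FRET, CFP and YFP emission | control set = no-enzyme low, enzyme-DMSO high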
# SENP8 block-2: blocks the human protease SENP8. Q96LD8. purified SENP8, Z-RLRGG-aminoluciferin cleavage, luminescence. inhibition, % at 10 µM. 330,000 tested, 1.2% active. AID 2540; in the data active means inhibition above about 50%
# SENP8 confirm: human SENP8 inhibition, confirmed; Recombinant SENP8, Z-RLRGG-aminoluciferin luminescence, 60 min; shares compounds with SENP7 block; 6,200 tested, 40% active; inhibition, % at 12.5 µM;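 active means mean inhibition across replicates above about 50%, limit read from the data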
# SENP6 conf: confirmation of human SENP6 protease inhibitors; shares compounds with SENP7 block; recombinant SENP6, Z-RLRGG-aminoluciferin luminescence; inhibition, % at 12.5 µM; 6,200 tested, 58% active
# SENP7 confirm: confirmation of human SENP7 protease inhibitors | shares compounds with SENP7 block | recombinant SENP7, Z-RLRGG-aminoluciferin luminescence, 40 min | inhibition, % at 12.5 µM | 6,200 tested, 69% active | AID 488917
# Casp3 select: inhibits human caspase-3 in SENP selectivity test; 6,200 tested, 60% active; inhibition, % at 12.5 µM; purified caspase-3, Z-DEVD-aminoluciferin luminescence, 60 min; shares compounds with SENP7 block; AID 488918;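 active means mean inhibition above about 50%, limit read from the data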;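 further: plate controls were enzyme with DMSO for no effect and wells without caspase-3 for full effect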
# Target sequence (P42574 28-227 limits assumed): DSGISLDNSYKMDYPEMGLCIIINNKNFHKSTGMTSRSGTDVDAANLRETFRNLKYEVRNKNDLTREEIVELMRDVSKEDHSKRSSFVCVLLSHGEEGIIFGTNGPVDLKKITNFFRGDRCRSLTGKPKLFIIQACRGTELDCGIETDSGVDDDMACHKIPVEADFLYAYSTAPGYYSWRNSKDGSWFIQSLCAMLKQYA
# SENP luc ctr: luminescence interference (SENP counter-screen); shares compounds with SENP7 block; Pre-incubated SENP8/Z-RLRGG-aminoluciferin, luciferase luminescence interference; inhibition, % at 12.5 µM; 6,200 tested, 39% active;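 active means mean inhibition above about 50% when retested at one dose, limit read from the data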;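 further: plate controls were DMSO wells with completed reaction for no effect and substrate without enzyme for full effect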
# The depositor's hits bear a star; i = inactive; · = no result given. Compounds with a hit are over-represented: about 2.5% of the library has one in this group of screens.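 How the source made its calls, unless noted: active means mean inhibition above about 50% in the one-dose retest (limit read from the data); inactive means the rest.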
SMILES,SENP7 block,SENP6 inh,SENP8 block-1,SENP1 inh,SENP8 block-2,SENP8 confirm,SENP6 conf,SENP7 confirm,Casp3 select,SENP luc ctr
CC(C)COC(=O)c1ccc2c(c1O)C(=O)c1ccccc1C2=O,93*,81*,35,8,37,85*,88*,95*,59*,52*
COc1ccc(C(O)c2nccn2C)cc1 (centres undefined),-7,-18,8,1,-9,·,·,·,·,·
N#Cc1c(Nc2ccc(Cl)cc2)s[nH]c1=O,25,59*,-23,-44,47,56*,49,85*,69*,39
COc1ccc(OC)c(NC(=O)C(=O)N/N=C/c2ccccc2[N+](=O)[O-])c1,92*,-7,16,1,-4,7,8,7,4,3
O=C(NNC(=O)c1ccc(NC(=O)C2CC2)cc1)c1ccc(F)cc1,-2,3,-34,3,-1,·,·,·,·,·
Nc1ccc(-c2nc3cc(N)ccc3s2)cc1,90*,75*,-429,-32,84*,93*,93*,100*,90*,90*
COc1ccc(-c2nc(-c3ccncc3)no2)cc1OC,17,27,2,0,13,·,·,·,·,·
O=[N+]([O-])c1ccccc1COc1ccc(Cl)c2cccnc12,93*,83*,9,0,72*,50*,52*,73*,74*,16
CC(=O)Nc1nc(COc2ccccc2)cs1,2,-5,10,1,-3,·,·,·,·,·
O=C(CCCc1ccccc1)c1ccc2c(c1)OCCO2,96*,92*,6,-1,93*,95*,97*,102*,91*,67*
COC(=O)c1cccc(CSc2nc3ccccc3[nH]2)c1,72*,65*,19,2,47,50,50*,83*,64*,68*
Cc1cccc(C(=O)Nc2sc(C)c(-c3ccccc3)c2C#N)c1,33,60*,-47,-25,24,30,40,54*,31,8
c1cnc2c(SCc3ccc(-c4nnco4)cc3)cccc2c1,13,36,i,-1,3,·,·,·,·,·
Cn1c(=O)c2c(nc(NCC3CCCC(CN)C3)n2Cc2ccc(Cl)cc2Cl)n(C)c1=O (centres undefined),4,0,16,-4,-7,·,·,·,·,·
CCc1ccc(NC(=S)Nc2cccc3cnccc23)cc1,64*,92*,-165,-7,83*,10,32,11,2,4
O=C(CCCOc1ccccc1)N1CCCCC1,47,55*,15,1,25,30,27,69*,79*,49
CCOc1cc(/C=C2/C(=O)N(c3ccccc3)N=C2C)ccc1OC(=O)c1cccs1,18,20,38,3,-6,·,·,·,·,·
CCC(=O)Oc1ccc(C(=O)Nc2ccc3c(c2)OCO3)cc1,73*,64*,-7,1,34,37,56*,62*,71*,17
O=C(/C=C/c1ccco1)Nc1ccccc1C(=O)O,83*,93*,-10,-4,88*,93*,94*,101*,97*,93*
N/C(=N\OC(=O)COc1cc(Cl)c(Cl)cc1Cl)c1ccccn1,77*,79*,16,5,58*,12,55*,10,52*,12
Cc1ccc(-c2nn(-c3ccccc3)cc2NC(=O)CCl)cc1,4,3,15,4,5,·,·,·,·,·
O=C(Nc1ccc(Cl)cn1)c1ccc(Oc2ccccc2)cc1,91*,91*,3,0,90*,27,52*,58*,47,5
O=C(O)COC(=O)C1C(c2ccccc2)C(C(=O)O)C1c1ccccc1 (centres undefined),6,-6,6,-2,6,·,·,·,·,·
COc1ccc(-c2cc(-c3ccccc3O)[nH]n2)cc1,94*,97*,29,2,92*,96*,97*,102*,78*,94*
CC(=O)Nc1cccc(NC(=O)c2cc3ccccc3o2)c1,84*,84*,4,-1,62*,79*,78*,95*,88*,83*
SMILES,SENP7 block,SENP6 inh,SENP8 block-1,SENP1 inh,SENP8 block-2,SENP8 confirm,SENP6 conf,SENP7 confirm,Casp3 select,SENP luc ctr
CCNC(=O)C1(C)CCCN(C(=O)c2cc(-c3ccccc3)cs2)C1 (centres undefined),·,·,15,1,·,·,·,·,·,·
Fc1ccc(CNC(=S)NCc2cccc(Cl)c2)cc1,12,7,4,2,8,·,·,·,·,·
CC(=O)/C(N=Nc1ccc2c(c1)OCO2)=C(\C)O,83*,84*,8,9,59*,-10,37,78*,74*,28
Cn1ccs/c1=N\C(=O)Nc1cccc(Cl)c1,73*,70*,7,2,52*,17,17,67*,45,51*
CN1CCN(c2nc(-c3ccc(C(C)(C)C)cc3)nc3ccccc23)CC1,8,54*,32,0,34,31,28,35,48,21
CCCCC(=O)Nc1cc(OC)c(NC(=S)Nc2ccc(OC)cc2)cc1OC,·,·,2,-1,·,·,·,·,·,·
O=C(NC1CCCCC1)C(c1ccc(F)cc1)N(Cc1ccc2c(c1)OCO2)C(=O)c1cnsn1 (centres undefined),8,5,21,4,5,·,·,·,·,·
COc1cc2c(C#N)c(N3CCOCC3)nc(N)c2c(N)n1,21,5,-399,-31,-1,·,·,·,·,·
Oc1ccc(Br)cc1CNc1cnc2ccccc2c1,-7,6,-330,-10,-6,·,·,·,·,·
COc1ccc(-c2nnc(SCC(=O)c3cccs3)o2)cc1,56*,24,15,2,27,16,36,83*,55*,10
CS(=O)(=O)C1=NSC2=NC(=O)/C(=C\c3ccc(OC(=O)c4ccco4)c(Br)c3)C(=N)N21,5,47,-9,-30,38,·,·,·,·,·
O=C(O)CC1c2ccccc2CCN1S(=O)(=O)c1ccccc1 (centres undefined),3,-3,18,-1,-1,·,·,·,·,·
CSc1nccc(N/N=C/c2ccccc2)n1,74*,64*,11,-1,53*,43,45,81*,69*,3
COc1ccc(/C=N/Nc2nncc3ccccc23)c(OC)c1,78*,77*,17,0,64*,15,73*,43,34,4

# Compound activity as filed in PubChem BioAssay.
